Drawing on the RNAGym collection of RNA variant scans (doi:10.1126/science.aae0568), this text covers yeast fitness for 75 variants.

Variants at the floor of the assay were thinned out. Bounds are passed on as bounds.

Sequences and labels used below:
B1: tRNA (parent)
chain: GUUCCGUUGGCGUAAUGGUAACGCGUCUCCCUCCUAAGGAGAAGACUGCGGGUUCGAGUCCCGUACGGAACG

Variants of B1 are the subject of this data set. Nature of the data set: yeast fitness relative to wild type (ratio to wild type); higher = fitter; tRNA-Arg(CCU), competitive growth, 37 C, YPD. The method in brief:
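For this measurement, the tRNA-Arg(CCU) gene was varied by chemical synthesis at a 3% per-site mutation rate across 69 sites, and each variant was placed at the native genomic locus in Saccharomyces cerevisiae. The pooled strains went through a 24-hour competition in YPD at 37°C in six parallel replicates, with amplicons from start and end populations read by 100-nucleotide paired-end sequencing. Darwinian fitness relative to wild type followed from the change in each genotype's frequency. Genotypes needed ≥ 100 starting reads, and estimates < 0.5 were set to 0.5.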
Take GUUCCGUUGGGGUAAUGGUAACGCGUCUACCUCCUAAGGUGAAGACUGCGGGUUCGAGUCCCGUACGGAACG: the yeast fitness was ≤ 0.5. With GUUCCGUUGGGGUAAUGGUAACGCGUUUCCCACCUAAGGAGAAGACUGCGGAUUCGAGUUCCGUACGGACCG, the yeast fitness is ≤ 0.5. With GUUCCGUUGGGGUAAUGGUAACGCGUCUCCGUCCUAAGGAGAAGACUGCGGGUUAGAGUCCCGUACGGAACG, the yeast fitness turned out to be 0.618. Under GUUCCGUUGGGGUAAUGGUAACGCGUCUCUCUCCAAAGGAGAAGACUGCGGGGUCGAGUCCCGUACGGACCG stands ≤ 0.5. For the variant GUUCCGUUGGGGUAAUGGUAACGCGUCUCCAUCCUAACGAGAAGACUGCGGGUUUGAAUCCCGUACGGAACG, the yeast fitness turned out to be 0.577. For GUUCCGUUGGGGUAAUGGUAACGCGUUUCCCUUCUAAGGAGAAGACUGCGGGUUCGAGUCCGGUACGGAACG, the yeast fitness was ≤ 0.5.

GUUCCGUUGGGGUAAUGGUAACGCGUCUCCCUACUAAGGAGAAGACUGCCGGUUCGAGUCCCGUACGGAACG: the yeast fitness is ≤ 0.5.

With GUUCCGUUGGGGUAAUGGUAACGCGUCUCUCUCCUAAGAAGAAGCCUGUGGGUUCGAGUCCCGUACGGAACG, the yeast fitness turned out to be 0.614. Consider GUUCCGUUGGGGUAAUGGUAACGCGUUACCCUCCUAAGGAGAAGACUGCGGAUUUGAGUCCCGUACGGAACG, for which the yeast fitness was ≤ 0.5. For GUUCCGUUGGGGUAAUGGUAACGCGUCUCCCUCAUAAGGAGAAGACUGCGGGUUCGACUGCCGUACGGAACG, the yeast fitness stood at 0.84.

Regarding GUUCCGUUGGGGUAAUGGUAACGCGUCUCCGUCCUAAGGAGUAGACUGCGGGUUCGAGUCCCGUACGGAACG, the yeast fitness was 0.527. In the case of GUUCCGUUGGGGUAAUGGUAACGCGUCUCGCUCCUAUGGAAAAGACUGCGGGCUCGAGUCCCGUACGGUACG, the yeast fitness came out at 0.516. Regarding GUUCCGUUGGGGUAAUGGUAACGCGUCUCCCUUCUAAGGAGAAGACUGCGGGUUCGAGCCCCGUACGGAACG, the yeast fitness stood at 0.66. GUUCCGUUGGGGUAAUGGUAACGCGUCUCCCUCGUCAGGAGAAGACUGCGGGUUCGAGUCCCGUACGGAACG: the yeast fitness was ≤ 0.5. Take GUUCCGUUGGGGUAAUGGUAACGCGUCUCCCUCAUAAGGACAAGACUGCGCGUUCAAGUCCCGUACGGAACG: the yeast fitness was ≤ 0.5. As to GUUCCGUUGGGGUAAUGGUAACGCGUCUUCUUCUUAAGGAGAAGACUGCGGGUUCGAGUCCAGUAUGGAACG, the yeast fitness is ≤ 0.5. To GUUCCGUUGGGGUAAUGGUAACGCGUCUGCCUCCUAAGGGAAAGACUGAGGGUUCGAGUCCGGUACGGAACG belongs 0.751. To GUUCCGUUGGGGUAAUGGUAACGCGUCUCCCUCAUAAGGAGAAAAUUGCGGGUUCGAGUCCCGUACGAAACG belongs ≤ 0.5. As for GUUCCGUUGGGGUAAUGGUAACGCGUCUCGCUACUAAGGAGAAGACUGCGGGUUCGCGUCACGUACGGAACG, the yeast fitness amounted to 0.583.

As to GUUCCGUUGGGGUAAUGGUAACGCGUCUCCCUCGUAAGGAGAAGACUGCGGGUUCGAGCCCCGUACGGAACG, the yeast fitness is ≤ 0.5. Consider GUUCCGUUGGGGUAAUGGUAACGCGUCUCGGACCUAAGGAGAAGACUGCGGGUUCGAGUCCCGUACGGAACG, for which the yeast fitness was ≤ 0.5.

GUUCCGUUGGGGUAAUGGUAACGCGUCUUCCUCCUAAGGAGAAGACUGCGGGUUCGGGUCCCGUACGGAACG: the yeast fitness is ≤ 0.5.

In the case of GUUCCGUUGGGGUAAUGGUAACGCGUCUGCCUCCUAAGGAGAAGACUGCCGGUUCGAGUCCCGUACGGAACG, the yeast fitness is ≤ 0.5. Turning to GUUCCGUUGGGGUAAUGGUAACGCGUCUCCCUCAUAAGGAGAAGACUGCGGGUUCGAGUACCGUACGGAACG, the yeast fitness was ≤ 0.5. As to GUUCCGUUGGGGUAAUGGUAACGCGUCUGCGUCCUAUGGAGAAGACUGCGGGUUCGAGUCCCGUACGGAACG, the yeast fitness came out at 0.674. Consider GUUCCGUUGGGGUAAUGGUAACGCGUCUCUCUCCUAAGGAGAAGACUGCGGGUUCGAGUCCCGUGCGGAACG, for which the yeast fitness worked out at 0.595. Regarding GUUCCGUUGGGGUAAUGGUAACGCGUCUCACUCCUAAGGAGAAGACUGCGGGUUCGAGUCCGGUACGCAACG, the yeast fitness is ≤ 0.5. As for GUUCCGUUGGGGUAAUGGUAACGCGUCUUCCUCCCCAGGAGAAGACUGCGGGUUCGAGUCCCGUACGGAACG, the yeast fitness is ≤ 0.5.

As to GUUCCGUUGGGGUAAUGGUAACGCGUCUCCCUCGUAAGGAGAAGACUGCGGGUUCGAGUCCCGUACGGAACG, the yeast fitness was found to be 0.524. As to GUUCCGUUGGGGUAAUGGUAACGCGUCUCCCUCAUAAGGAGAAGACUGCGGGUUCGAGUCCCGUACGGAACG, the yeast fitness turned out to be 0.585. As to GUUCCGUUGGGGUAAUGGUAACGCGUCUCCCUCUUAAGGAGAAGACUGCGGGUUCGAGUCCCGUACGGAACG, the yeast fitness worked out at 0.672. Turning to GUUCCGUUGGGGUAAUGGUAACGCGUCUCUCUCCUAAGGACAAGACUGCAGGUUCGAGUCCCGUACCGAACG, the yeast fitness is ≤ 0.5. GUUCCGUUGGGGUAAUGGUAACGCGUCUCCUUCCUAAGGAGAAGACUGCGGGUUCGAGUCGCGUACGGAACG: the yeast fitness amounted to 0.64.

On to GUUCCGUUGGGGUAAUGGUAACGCGUCUCCUUACUAAGGAGAAGACUGCGGGUUCGAGUCCCGUAUGGAACG, for which the yeast fitness was ≤ 0.5.

On to GUUCCGUUGGGGUAAUGGUAACGCGUCUCCUUCCUAAGGAGUAGACUGCGGGUUCGAGUCCCGUACGGAUCG, for which the yeast fitness is ≤ 0.5. For the variant GUUCCGUUGGGGUAAUGGUAACGCGUCUUUCUCCUAAGGAGAAGACUGCGGGUUCGAGUCCCGUACGGAACG, the yeast fitness is ≤ 0.5.

GUUCCGUUGGGGUAAUGGUAACGCGUCUCCCUGCUAAGGAGAAGACUGCGGGUUCGUGUCCCGUACGGAACG: the yeast fitness was ≤ 0.5. As for GUUCCGUUGGGGUAAUGGUAACGCGUCUCUCUCCUAAGGAGAAGGCUGCGGGUUCGUGUCCUGUACGGAACG, the yeast fitness is ≤ 0.5. Take GUUCCGUUGGGGUAAUGGUAACGCGUCUGCCUCCCAAGGAGAAGACAGCGGGUUCGAGUCCCGUACGCAACG: the yeast fitness was ≤ 0.5. As to GUUCCGUUGGGGUAAUGGUAACGCGUUUCCCUCCUAAGGAGAAGACUGCGGGUUCAGGUCCCGUACGGAACG, the yeast fitness is ≤ 0.5. For the variant GUUCCGUUGGGGUAAUGGUAACGCGUCUACCUCCUAAGGAGACGACUGCGGGUUCGAGUCCCGUAAGGAACG, the yeast fitness is ≤ 0.5. To GUUCCGUUGGGGUAAUGGUAACGCGUCUCCCUCUUAAGGAGCAGACUGCGGGUUCGAGUCACGUACGGAUCG belongs ≤ 0.5.

Turning to GUUCCGUUGGGGUAAUGGUAACGCGUCUUCCUCCUAAGGAGAAGACUGCGGGUUCGAGACCCGUACGGUACG, the yeast fitness is ≤ 0.5.

On to GUUCCGUUGGGGUAAUGGUAACGCGUCUGCCUCCUAAGGAGAAGUCUGCGGGUUCGAGUCCCGUACGGAACG, for which the yeast fitness was ≤ 0.5. On to GUUCCGUUGGGGUAAUGGUAACGCGUCUCCGUCCUAAGGAGAAGACCGCGGGUUGGAGUCCCGUACGGAACG, for which the yeast fitness was ≤ 0.5. Turning to GUUCCGUUGGGGUAAUGGUAACGCGUCUCCCUGCUAAGGAGAAGACUGCGGGUUCGAGUCCGGUACGGAACG, the yeast fitness was ≤ 0.5. For the variant GUUCCGUUGGGGUAAUGGUAACGCGUCUUCCUCCUAAGGAGAAGACCGCGGGUUCGAGUCCCGUAAGGAACG, the yeast fitness is ≤ 0.5. To GUUCCGUUGGGGUAAUGGUAACGCGUCUACCUCCGAAGGAGAGGACUGCGGGUUCGAGUCCCGUACGGACCG belongs ≤ 0.5; to GUUCCGUUGGGGUAAUGGUAACGCGUCUCCCUCAUAAGGAGAAGACUGCGGGAUCGAGUCCCGUACGGAACG, 0.609; to GUUCCGUUGGGGUAAUGGUAACGCGUCUACCUCCUAAGGAGACGACUGCGGGUUCGAGUCCCGUACGGAACG, 0.572. To GUUCCGUUGGGGUAAUGGUAACGCGUCUCCUUCCAAGGGCGAAGACCGCGGGUUCGAGUCCCGGACGGAACG belongs ≤ 0.5; to GUUCCGUUGGGGUAAUGGUAACGCGUCUCCCUCGUAAGGAGAAGACUGCGGGUUCGAGUCCCGUUCGGAACG, ≤ 0.5. To GUUCCGUUGGGGUAAUGGUAACGCGUCUGCGUCCUAAGGAGAAGACUGCGGGUCCGAGUCCCGAACGGAACG belongs ≤ 0.5; to GUUCCGUUGGGGUAAUGGUAACGCGUCUCUCUCCAAAGGAGAAGACUGCGGGGUCGAGUCCUGUACGGAACG, ≤ 0.5. For GUUCCGUUGGGGUAAUGGUAACGCGUCUUCCUCCUAAGGAGAAGACUGCGGGUUCGAGUCACGUCCGGAACG, the yeast fitness was ≤ 0.5. Consider GUUCCGUUGGGGUAAUGGUAACGCGUCUCUCUCCUAAGGAGAAGACUGCGGGUACGAGUCCCGUACGGAACG, for which the yeast fitness is ≤ 0.5. As to GUUCCGUUGGGGUAAUGGUAACGCGUCUCCCUCGUAUGGAGAAGACUGCGGGUUCGAGUCCCGUACGGAACG, the yeast fitness is ≤ 0.5. Consider GUUCCGUUGGGGUAAUGGUAACGCGUCUCGCUCAUACGGAGAAGAUUGCGGGUUCGAGUCCCGUACGGAACG, for which the yeast fitness was ≤ 0.5.

For the variant GUUCCGUUGGGGUAAUGGUAACGCGUCUUCCUCCUAAGGAGAAGCCUGCGGGUUCGAGUCCCGUAGGGAACG, the yeast fitness was ≤ 0.5. GUUCCGUUGGGGUAAUGGUAACGCGUCUCCCUUCUAAGGAGAAGACUGCGGGUUCGAGUCCCGUACGGAACG: the yeast fitness is ≤ 0.5. Consider GUUCCGUUGGGGUAAUGGUAACGCGUCUACCUCCUAAGGAGACGACUGCGGGUUCGAGUCCCGCACGGAACG, for which the yeast fitness is ≤ 0.5. With GUUCCGUUGGGGUAAUGGUAACGCGUCUCCCUCGUAAGGAGAAGACUGCGGGUUGGAGUCCCGUACGGAACG, the yeast fitness is ≤ 0.5. GUUCCGUUGGGGUAAUGGUAACGCGUCUGCGUCCUAAGGAGAAGACUGCGGGUUCGAGUCCCGUACGGAACG: the yeast fitness is ≤ 0.5. Regarding GUUCCGUUGGGGUAAUGGUAACGCGUCUCUCUCUUAAGGAGAAGACUGCGGGUUCGAGUCCCGUACGGAACG, the yeast fitness was ≤ 0.5. Turning to GUUCCGUUGGGGUAAUGGUAACGCGUCUCUCUCCUAAGGAGAAGACUGCGGGUUCGAGUCCCGUACGGAACG, the yeast fitness worked out at 0.643. In the case of GUUCCGUUGGGGUAAUGGUAACGCGUCUCGCUCCUAAGGAGAAGACUGCGGGUUCGAGUCCCGUACGGAACG, the yeast fitness is ≤ 0.5.

As for GUUCCGUUGGGGUAAUGGUAACGCGUCUCCAUCCUAAGAAGAAGACUACGGGUUCGAGUCUCGUCCGGAACG, the yeast fitness is 0.56. Consider GUUCCGUUGGGGUAAUGGUAACGCGUCUUCCUCCUAAGGAGAAGACUGCGGGUUCGAGUCCCGUACGGAACG, for which the yeast fitness was 0.557. Consider GUUCCGUUGGGGUAAUGGUAACGCGUCUGCCUCCUAAGGAGAAGACUGCGGGUUCGAGUCCCGUACGGAACG, for which the yeast fitness was determined as 0.84. Take GUUCCGUUGGGGUAAUGGUAACGCGUCUCCCUCAUUAGGAGAAGACUACGGCUUCGAGUACUGUACGGAACG: the yeast fitness is ≤ 0.5.

With GUUCCGUUGGGGUAAUGGUAACGCGUCUCCCUACUAAGGGGAAGACUGCGGGUUCGAGUCCAGUACCGAACG, the yeast fitness is ≤ 0.5.

GUUCCGUUGGGGUAAUGGUAACGCGUCUUUCUCCUAAGGAGAAGACUGCGGGUACGAGUCCCGUACGGAACG: the yeast fitness was ≤ 0.5. Take GUUCCGUUGGGGUAAUGGUAACGCGUCUCCCUCAUUAGGAGAAGACUGCGGGUUCGAGUACCGUACGGAACG: the yeast fitness is ≤ 0.5. For the variant GUUCCGUUGGGGUAAUGGUAACGCGUCUCUCUCCUAAGGAGAAGAGUGCGGGUUCGACUCCCGUACGGAACG, the yeast fitness was determined as 0.617.

Turning to GUUCCGUUGGGGUAAUGGUAACGCGUCUCGCUCCUAAGGAGAAGACUGUGGGUUCGAGUCGCGUACGGAGCG, the yeast fitness was ≤ 0.5.
